Data reported in ChEMBL document CHEMBL3779892, “Increasing the binding affinity of VEGFR-2 inhibitors by extending their hydrophobic interaction with the active site: Design, synthesis and biological evaluation of 1-substituted-4-(4-methoxybenzyl)phthalazine derivatives” (Eur J Med Chem, 2016).

How the values were obtained:
Assay type in all cases: functional
NCI-H23 = assay: Growth inhibition of human NCI-H23 cells at 10 uM after 48 hrs by sulforhodamine B assay; details: NCI-H23, 48 h, read-out: GI
How it was run: (§1)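 Run at NCI on the 60-line panel. Cells grown in RPMI 1640 with 5% FBS and 2 mM L-glutamine, plated at 5000–40,000 cells/well by doubling time, and held 24 h at 37 °C before dosing. Drug (DMSO stock) given at a single final 10 µM in triplicate wells for 48 h. Adherent cells fixed with cold TCA (10% final), suspension cells with 16% TCA. SRB stain read at 515 nm. Percent growth from Tz, C and Ti.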

[1] = Growth inhibition of human NCI-ADR-RES cells at 10 uM after 48 hrs by sulforhodamine B assay; details: read-out: GI; how it was run: as §1
Malme-3M = assay: Growth inhibition of human MALME-3M cells at 10 uM after 48 hrs by sulforhodamine B assay; details: read-out: GI; how it was run: as §1
[2] = Growth inhibition of human OVCAR4 cells at 10 uM after 48 hrs by sulforhodamine B assay; details: OVCAR-4, 48 h, read-out: GI; how it was run: as §1
[3] = Growth inhibition of human OVCAR5 cells at 10 uM after 48 hrs by sulforhodamine B assay; details: OVCAR-5, 48 h, read-out: GI; how it was run: as §1
[4] = Growth inhibition of human IGROV1 cells at 10 uM after 48 hrs by sulforhodamine B assay; details: IGROV-1, 48 h, read-out: GI; how it was run: as §1
K562 = assay: Growth inhibition of human K562 cells at 10 uM after 48 hrs by sulforhodamine B assay; details: K562, 48 h, read-out: GI; how it was run: as §1
[5] = Growth inhibition of human UO31 cells at 10 uM after 48 hrs by sulforhodamine B assay; details: UO-31, 48 h, read-out: GI
How it was run: (§2)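 NCI-60 panel, adherent cells grown in RPMI 1640 with 5% FBS and 2 mM L-glutamine, plated at 5000–40,000 cells/well and preincubated 24 h at 37 °C, 5% CO2. 10 µM final compound from DMSO stock, triplicate wells, 48 h. Fixed with cold TCA (10% final, 60 min, 4 °C) and stained with 0.4% SRB. Absorbance read at 515 nm; growth calculated against time-zero and control wells.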

MDA-MB-231 = assay: Growth inhibition of human MDA-MB-231 cells at 10 uM after 48 hrs by sulforhodamine B assay; details: MDA-MB-231, 48 h, read-out: GI; how it was run: as §1
HT-29 = assay: Growth inhibition of human HT-29 cells at 10 uM after 48 hrs by sulforhodamine B assay; details: HT-29, 48 h, read-out: GI; how it was run: as §1
[6] = Growth inhibition of human HOP62 cells at 10 uM after 48 hrs by sulforhodamine B assay; details: HOP-62, 48 h, read-out: GI; how it was run: as §1
M14 = assay: Growth inhibition of human M14 cells at 10 uM after 48 hrs by sulforhodamine B assay; details: M14, 48 h, read-out: GI; how it was run: as §1
A549 = assay: Growth inhibition of human A549 cells at 10 uM after 48 hrs by sulforhodamine B assay; details: A549, 48 h, read-out: GI; how it was run: as §1
NCI-H322M = assay: Growth inhibition of human NCI-H322M cells at 10 uM after 48 hrs by sulforhodamine B assay; details: read-out: GI; how it was run: as §1
[7] = Growth inhibition of human BT549 cells at 10 uM after 48 hrs by sulforhodamine B assay; details: BT-549, 48 h, read-out: GI; how it was run: as §1
[8] = Growth inhibition of human RXF393 cells at 10 uM after 48 hrs by sulforhodamine B assay; details: RXF 393, 48 h, read-out: GI; how it was run: as §1
ACHN = assay: Growth inhibition of human ACHN cells at 10 uM after 48 hrs by sulforhodamine B assay; details: read-out: GI; how it was run: as §1
[9] = Growth inhibition of human HOP92 cells at 10 uM after 48 hrs by sulforhodamine B assay; details: HOP-92, 48 h, read-out: GI; how it was run: as §1
U-251 = assay: Growth inhibition of human U251 cells at 10 uM after 48 hrs by sulforhodamine B assay; details: U-251, 48 h, read-out: GI; how it was run: as §2
[10] = Growth inhibition of human SF295 cells at 10 uM after 48 hrs by sulforhodamine B assay; details: SF-295, 48 h, read-out: GI; how it was run: as §1
[11] = Growth inhibition of human SF539 cells at 10 uM after 48 hrs by sulforhodamine B assay; details: SF-539, 48 h, read-out: GI; how it was run: as §1
[12] = Growth inhibition of human LOXIMVI cells at 10 uM after 48 hrs by sulforhodamine B assay; details: LOX IMVI, read-out: GI; how it was run: as §1
CCRF-CEM = assay: Growth inhibition of human CCRF-CEM cells at 10 uM after 48 hrs by sulforhodamine B assay; details: read-out: GI; how it was run: as §1
[13] = Growth inhibition of human COLO205 cells at 10 uM after 48 hrs by sulforhodamine B assay; details: COLO 205, 48 h, read-out: GI; how it was run: as §1
[14] = Growth inhibition of human HCT15 cells at 10 uM after 48 hrs by sulforhodamine B assay; details: HCT-15, 48 h, read-out: GI; how it was run: as §1
[15] = Growth inhibition of human SF268 cells at 10 uM after 48 hrs by sulforhodamine B assay; details: SF-268, 48 h, read-out: GI; how it was run: as §1
[16] = Growth inhibition of human SNB19 cells at 10 uM after 48 hrs by sulforhodamine B assay; details: SNB-19, 48 h, read-out: GI; how it was run: as §1
NCI-H226 = assay: Growth inhibition of human NCI-H226 cells at 10 uM after 48 hrs by sulforhodamine B assay; details: NCI-H226, 48 h, read-out: GI; how it was run: as §1
NCI-H460 = assay: Growth inhibition of human NCI-H460 cells at 10 uM after 48 hrs by sulforhodamine B assay; details: NCI-H460, 48 h, read-out: GI; how it was run: as §1
T47D = assay: Growth inhibition of human T47D cells at 10 uM after 48 hrs by sulforhodamine B assay; details: read-out: GI; how it was run: as §2
[17] = Growth inhibition of human UACC62 cells at 10 uM after 48 hrs by sulforhodamine B assay; details: UACC-62, 48 h, read-out: GI; how it was run: as §2
[18] = Growth inhibition of human SKOV3 cells at 10 uM after 48 hrs by sulforhodamine B assay; details: SK-OV-3, 48 h, read-out: GI; how it was run: as §1
NCI-H522 = assay: Growth inhibition of human NCI-H522 cells at 10 uM after 48 hrs by sulforhodamine B assay; details: NCI-H522, 48 h, read-out: GI; how it was run: as §1
MCF7 = assay: Growth inhibition of human MCF7 cells at 10 uM after 48 hrs by sulforhodamine B assay; details: MCF7, 48 h, read-out: GI; how it was run: as §1
[19] = Growth inhibition of human OVCAR8 cells at 10 uM after 48 hrs by sulforhodamine B assay; details: OVCAR-8, 48 h, read-out: GI; how it was run: as §1
[20] = Growth inhibition of human Caki1 cells at 10 uM after 48 hrs by sulforhodamine B assay; details: CAKI-1, 48 h, read-out: GI; how it was run: as §1
SK-MEL-28 = assay: Growth inhibition of human SK-MEL-28 cells at 10 uM after 48 hrs by sulforhodamine B assay; details: SK-MEL-28, 48 h, read-out: GI; how it was run: as §1

SMILES	inhibition of growth at 10 µM (NCI-H23) [%]	inhibition of growth at 10 µM [1] [%]	inhibition of growth at 10 µM (Malme-3M) [%]	inhibition of growth at 10 µM [2] [%]	inhibition of growth at 10 µM [3] [%]	inhibition of growth at 10 µM [4] [%]	inhibition of growth at 10 µM (K562) [%]	inhibition of growth at 10 µM [5] [%]	inhibition of growth at 10 µM (MDA-MB-231) [%]	inhibition of growth at 10 µM (HT-29) [%]	inhibition of growth at 10 µM [6] [%]	inhibition of growth at 10 µM (M14) [%]	inhibition of growth at 10 µM (A549) [%]	inhibition of growth at 10 µM (NCI-H322M) [%]	inhibition of growth at 10 µM [7] [%]	inhibition of growth at 10 µM [8] [%]	inhibition of growth at 10 µM (ACHN) [%]	inhibition of growth at 10 µM [9] [%]	inhibition of growth at 10 µM (U-251) [%]	inhibition of growth at 10 µM [10] [%]	also measured
COc1ccc(Cc2nnc(Nc3ccc(NC(=O)Nc4ccccc4)cc3)c3ccccc23)cc1	< 30	< 30	< 30	< 30	< 30	< 30	< 30	< 30	31	< 30	< 30	< 30	< 30	< 30	< 30	49	< 30	< 30	32	< 30	inhibition of growth at 10 µM [11]: < 30%; inhibition of growth at 10 µM [12]: < 30%; inhibition of growth at 10 µM (CCRF-CEM): 34%; inhibition of growth at 10 µM [13]: < 30%; inhibition of growth at 10 µM [14]: < 30%; inhibition of growth at 10 µM [15]: < 30%; inhibition of growth at 10 µM [16]: < 30%; inhibition of growth at 10 µM (NCI-H226): < 30%; inhibition of growth at 10 µM (NCI-H460): < 30%; inhibition of growth at 10 µM (T47D): 41%; inhibition of growth at 10 µM [17]: < 30%; inhibition of growth at 10 µM [18]: < 30%; inhibition of growth at 10 µM (NCI-H522): 48%; inhibition of growth at 10 µM (MCF7): < 30%; inhibition of growth at 10 µM [19]: < 30%; inhibition of growth at 10 µM [20]: < 30%; inhibition of growth at 10 µM (SK-MEL-28): < 30%
COc1ccc(Cc2nnc(Nc3ccc(NC(=O)Nc4cccc(C(F)(F)F)c4)cc3)c3ccccc23)cc1	< 30	< 30	< 30	< 30	< 30	< 30	< 30	< 30	< 30	< 30	< 30	30	35	< 30	< 30	50	41	< 30	30	< 30	inhibition of growth at 10 µM [11]: < 30%; inhibition of growth at 10 µM [12]: < 30%; inhibition of growth at 10 µM (CCRF-CEM): 35%; inhibition of growth at 10 µM [13]: < 30%; inhibition of growth at 10 µM [14]: < 30%; inhibition of growth at 10 µM [15]: < 30%; inhibition of growth at 10 µM [16]: 30%; inhibition of growth at 10 µM (NCI-H226): < 30%; inhibition of growth at 10 µM (NCI-H460): < 30%; inhibition of growth at 10 µM (T47D): < 30%; inhibition of growth at 10 µM [17]: < 30%; inhibition of growth at 10 µM [18]: < 30%; inhibition of growth at 10 µM (NCI-H522): 56%; inhibition of growth at 10 µM (MCF7): < 30%; inhibition of growth at 10 µM [19]: < 30%; inhibition of growth at 10 µM [20]: < 30%; inhibition of growth at 10 µM (SK-MEL-28): < 30%
COc1ccc(Cc2nnc(Nc3ccc(NC(=O)Nc4ccc(C#N)cc4)cc3)c3ccccc23)cc1	< 30	< 30	42	< 30	< 30	46	50	44	63	45	33	35	36	< 30	51	110	48	< 30	63	86	inhibition of growth at 10 µM [11]: 67%; inhibition of growth at 10 µM [12]: 46%; inhibition of growth at 10 µM (CCRF-CEM): 47%; inhibition of growth at 10 µM [13]: < 30%; inhibition of growth at 10 µM [14]: 36%; inhibition of growth at 10 µM [15]: < 30%; inhibition of growth at 10 µM [16]: 43%; inhibition of growth at 10 µM (NCI-H226): < 30%; inhibition of growth at 10 µM (NCI-H460): 40%; inhibition of growth at 10 µM (T47D): 48%; inhibition of growth at 10 µM [17]: < 30%; inhibition of growth at 10 µM [18]: 37%; inhibition of growth at 10 µM (NCI-H522): 54%; inhibition of growth at 10 µM (MCF7): 45%; inhibition of growth at 10 µM [19]: < 30%; inhibition of growth at 10 µM [20]: < 30%; inhibition of growth at 10 µM (SK-MEL-28): 45%
COc1ccc(Cc2nnc(Nc3ccc(NC(=O)Nc4ccccc4Cl)cc3)c3ccccc23)cc1	< 30	< 30	< 30	< 30	< 30	< 30	< 30	< 30	< 30	< 30	< 30	< 30	< 30	< 30	< 30	48	< 30	< 30	< 30	< 30	inhibition of growth at 10 µM [11]: < 30%; inhibition of growth at 10 µM [12]: < 30%; inhibition of growth at 10 µM (CCRF-CEM): < 30%; inhibition of growth at 10 µM [13]: < 30%; inhibition of growth at 10 µM [14]: < 30%; inhibition of growth at 10 µM [15]: < 30%; inhibition of growth at 10 µM [16]: < 30%; inhibition of growth at 10 µM (NCI-H226): < 30%; inhibition of growth at 10 µM (NCI-H460): < 30%; inhibition of growth at 10 µM (T47D): 52%; inhibition of growth at 10 µM [17]: < 30%; inhibition of growth at 10 µM [18]: < 30%; inhibition of growth at 10 µM (NCI-H522): 33%; inhibition of growth at 10 µM (MCF7): 32%; inhibition of growth at 10 µM [19]: < 30%; inhibition of growth at 10 µM [20]: < 30%; inhibition of growth at 10 µM (SK-MEL-28): < 30%
